Assays:
[1] = Cytotoxicity against mouse NIH/3T3 cells; assay type: cell-based, NIH3T3; conditions: read-out: TC50 (the source's name)
[2] = system: Trypanosoma brucei brucei; experiment: Antitrypanosomal activity against Trypanosoma brucei brucei 427 at 5 uM after 48 hrs by presto blue dye based fluorescence assay relative to control; assay type: functional
Outline: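 Single-concentration screen of bloodstream T. brucei cultures at 5 μM, 5 × 10^4 cells/mL; percent proliferation inhibition recorded.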

[3] = Cytotoxicity against human HepG2 cells; assay type: cell-based; conditions: read-out: TC50 (the source's name)
Trypanosoma cruzi = experiment: Antitrypanosomal activity against Trypanosoma cruzi Tulahuen intracellular amastigote harboring beta-galactosidase infected in mouse NIH/3T3 cells after 96 hrs by CPRG reagent based assay; assay type: functional, organism-based; conditions: NIH3T3, 96 h
Plasmodium falciparum = experiment: Antimalarial activity against Plasmodium falciparum D6 trophozoites after 72 hrs by SYBR Green I dye-based fluorescence assay; assay type: functional, organism-based; conditions: D6, 72 h
Outline: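 P. falciparum D6 strain; compounds run in duplicate or quadruplicate; EC50 determined from dose-response.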

[4] = Selectivity index, ratio of TC50 for mouse NIH/3T3 cells to EC50 for Trypanosoma cruzi Tulahuen intracellular amastigote harboring beta-galactosidase; assay type: toxicity, cell-based; conditions: read-out: Selectivity Index
Outline: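 NIH 3T3 cells, the host line for intracellular T. cruzi amastigote culture, tested for toxicity. Selectivity = NIH3T3 TC50 / T. cruzi EC50.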

Leishmania major = experiment: Antileishmanial activity against Leishmania major intracellular amastigotes harboring luciferase infected in mouse RAW264.7 cells after 96 hrs by luminescence assay; assay type: functional, organism-based; conditions: RAW264.7, 96 h
Outline: (§1)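 L. major amastigotes screened in duplicate or quadruplicate. Selectivity derived as HepG2 TC50 / L. major EC50.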

[5] = Selectivity index, ratio of TC50 for human HepG2 cells to EC50 for Leishmania major intracellular amastigotes harboring luciferase infected in mouse RAW264.7 cells; assay type: toxicity, cell-based; conditions: read-out: Selectivity Index; outline: as §1
[6] = Selectivity index, ratio of TC50 for human HepG2 cells to EC50 for Plasmodium falciparum D6 trophozoites; assay type: toxicity; conditions: read-out: Selectivity Index
Outline: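 P. falciparum D6 screened in duplicate or quadruplicate. Selectivity = HepG2 TC50 / P. falciparum EC50.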

[7] = Selectivity index, ratio of TC50 for human HepG2 cells to EC50 for Trypanosoma brucei brucei 427; assay type: toxicity; conditions: read-out: Selectivity Index
[8] = system: Trypanosoma brucei brucei; experiment: Antitrypanosomal activity against Trypanosoma brucei brucei 427 after 48 hrs by presto blue dye based fluorescence assay; assay type: functional, organism-based; conditions: Trypanosoma brucei, 427, 48 h

SMILES	CC50 [1]	Activity [2]	CC50 [3]	EC50 (Trypanosoma cruzi)	EC50 (Plasmodium falciparum)	selectivity ratio [4]	EC50 (Leishmania major)	selectivity ratio [5]	selectivity ratio [6]	selectivity ratio [7]	EC50 [8]
CN(C)CC#Cc1cc2ncnc(Nc3ccc(OCc4cccc(F)c4)c(Cl)c3)c2s1	> 50 µM	52%	> 32 µM	8.2 µM	> 15 µM	> 6	2.5 µM	> 13	–	–	–
CN(CC#Cc1cc2ncnc(Nc3ccc(OCc4cccc(F)c4)c(Cl)c3)c2s1)Cc1ccccc1	> 50 µM	18%	> 27 µM	> 50 µM	> 15 µM	–	> 15 µM	–	–	–	–
Fc1cccc(COc2ccc(Nc3ncnc4ccc(C#CCN5CCSCC5)cc34)cc2Cl)c1	> 50 µM	19%	> 29 µM	2.5 µM	1.1 µM	> 20	5.4 µM	> 5.4	> 26	–	–
CC(C)CC#Cc1cc2ncnc(Nc3ccc(OCc4cccc(F)c4)c(Cl)c3)c2s1	> 50 µM	11%	> 32 µM	> 50 µM	> 15 µM	–	> 15 µM	–	–	–	–
CCOC(=O)CN(C)CC#Cc1cc2c(Nc3ccc(OCc4cccc(F)c4)c(Cl)c3)ncnc2s1	> 50 µM	53%	> 28 µM	> 50 µM	> 15 µM	–	9 µM	> 3.1	–	–	–
C[C@@H]1[C@H](O)[C@@H](C)/C=C/C=C/C=C/C=C/C=C/C=C/C=C/[C@H](O[C@@H]2O[C@H](C)[C@@H](O)[C@H](N)[C@@H]2O)C[C@@H]2O[C@](O)(C[C@@H](O)C[C@@H](O)[C@H](O)CC[C@@H](O)C[C@@H](O)CC(=O)O[C@H]1C)C[C@H](O)[C@H]2C(=O)O [AMPHOTERICIN B]	–	–	–	–	–	–	0.035 µM	–	–	–	–
CC(C)(C)OC(=O)N1CCC[C@H]1C#Cc1cc2ncnc(Nc3ccc(OCc4cccc(F)c4)c(Cl)c3)c2s1	> 100 µM	>75%	> 26 µM	> 50 µM	1.7 µM	–	1.6 µM	> 16	> 15	> 22	1.2 µM
CN(CC#Cc1cc2c(Nc3ccc(OCc4cccc(F)c4)c(Cl)c3)ncnc2s1)Cc1ccccc1	2.5 µM	0%	21.6 µM	1.9 µM	4.8 µM	1.3	11 µM	2	4.6	–	–
CCCN(CC#Cc1cc2ncnc(Nc3ccc(OCc4cccc(F)c4)c(Cl)c3)c2s1)CCC	> 50 µM	1%	26.5 µM	> 50 µM	> 15 µM	–	6 µM	4.5	–	–	–
COCC#Cc1cc2c(Nc3ccc(OCc4cccc(F)c4)c(Cl)c3)ncnc2s1	1.7 µM	18%	9.5 µM	1.5 µM	3.02 µM	1.1	7.3 µM	1.3	3.2	–	–
Fc1cccc(COc2ccc(Nc3ncnc4cc(C#Cc5cn6ccnc6cn5)sc34)cc2Cl)c1	> 50 µM	33%	> 28 µM	> 50 µM	5.7 µM	–	> 15 µM	–	> 4.9	–	–
CC(C)(C)CC#Cc1cc2c(Nc3ccc(OCc4cccc(F)c4)c(Cl)c3)ncnc2s1	> 50 µM	1%	> 32 µM	30 µM	5.7 µM	> 1.7	> 15 µM	–	> 5.6	–	–
Fc1cccc(COc2ccc(Nc3ncnc4ccc(C#CC5CCCC5)cc34)cc2Cl)c1	> 50 µM	2%	> 3 µM	2 µM	> 15 µM	> 25	> 2 µM	–	–	–	–
Fc1cccc(COc2ccc(Nc3ncnc4cc(C#Cc5ccc(C(F)(F)F)nc5)sc34)cc2Cl)c1	> 50 µM	31%	> 5 µM	> 50 µM	> 3.6 µM	–	> 3 µM	–	–	–	–
Fc1cccc(COc2ccc(Nc3ncnc4cc(C#CCN5CCCC5)sc34)cc2Cl)c1	6.4 µM	>75%	4.9 µM	1.8 µM	1.3 µM	3.6	4.1 µM	1.2	3.8	18	0.28 µM
COCC#Cc1cc2ncnc(Nc3ccc(OCc4cccc(F)c4)c(Cl)c3)c2s1	> 50 µM	>75%	> 33 µM	30.7 µM	5.9 µM	> 1.6	9.4 µM	> 3.5	> 5.6	> 9.7	3.4 µM

SMILES	CC50 [1]	Activity [2]	CC50 [3]	EC50 (Trypanosoma cruzi)	EC50 (Plasmodium falciparum)	selectivity ratio [4]	EC50 (Leishmania major)	selectivity ratio [5]	selectivity ratio [6]	selectivity ratio [7]	EC50 [8]
Fc1cccc(COc2ccc(Nc3ncnc4cc(C#CCN5CCNCC5)sc34)cc2Cl)c1	> 50 µM	16%	> 29 µM	> 50 µM	1.9 µM	–	4 µM	> 7.3	> 15	–	–
Fc1cccc(COc2ccc(Nc3ncnc4cc(C#CCN5CCOCC5)sc34)cc2Cl)c1	4.7 µM	16%	> 29 µM	3.4 µM	3 µM	1.4	7.6 µM	> 3.8	> 9.7	–	–
Fc1cccc(COc2ccc(Nc3ncnc4cc(C#Cc5ncccc5F)sc34)cc2Cl)c1	47 µM	19%	30 µM	19 µM	1.1 µM	2.5	> 15 µM	–	27	–	–
Fc1cccc(COc2ccc(Nc3ncnc4cc(C#CC5CCCC5)sc34)cc2Cl)c1	> 100 µM	>75%	> 31 µM	> 50 µM	3.6 µM	–	> 15 µM	–	> 8.6	> 41	0.76 µM
CC(C)(C)OC(=O)N1CCN(CC#Cc2cc3ncnc(Nc4ccc(OCc5cccc(F)c5)c(Cl)c4)c3s2)CC1	47 µM	15%	> 24 µM	13 µM	1.5 µM	3.6	6.9 µM	> 3.5	> 19	–	–
O=C(Cn1ccnc1[N+](=O)[O-])NCc1ccccc1 [BENZNIDAZOLE]	–	–	–	0.79 µM	–	–	–	–	–	–	–
CCN(CC)CCCC(C)Nc1ccnc2cc(Cl)ccc12 (centres undefined) [CHLOROQUINE]	–	–	–	–	0.0089 µM	–	–	–	–	–	–
Fc1cccc(COc2ccc(Nc3ncnc4sc(C#CCN5CCOCC5)cc34)cc2Cl)c1	–	48%	> 29 µM	–	3 µM	–	6.5 µM	> 4.5	> 9.7	–	–
Fc1cccc(COc2ccc(Nc3ncnc4ccc(C#CCN5CCOCC5)cc34)cc2Cl)c1	33 µM	27%	> 30 µM	0.8 µM	5.9 µM	41	5.5 µM	> 5.5	> 5.1	–	–
CCOC(=O)CN(C)CC#Cc1cc2ncnc(Nc3ccc(OCc4cccc(F)c4)c(Cl)c3)c2s1	52 µM	27%	27 µM	9.6 µM	3.8 µM	5.4	4.6 µM	5.9	7.1	–	–
CC(C)(C)CC#Cc1cc2ncnc(Nc3ccc(OCc4cccc(F)c4)c(Cl)c3)c2s1	> 50 µM	31%	29.3 µM	> 50 µM	> 15 µM	–	> 15 µM	–	–	–	–
Cc1ccc(C(=O)Nc2ccc(S(=O)(=O)O)c3cc(S(=O)(=O)O)cc(S(=O)(=O)O)c23)cc1NC(=O)c1cccc(NC(=O)Nc2cccc(C(=O)Nc3cc(C(=O)Nc4ccc(S(=O)(=O)O)c5cc(S(=O)(=O)O)cc(S(=O)(=O)O)c45)ccc3C)c2)c1 [SURAMIN]	–	–	–	–	–	–	–	–	–	–	0.04 µM
Fc1cccc(COc2ccc(Nc3ncnc4cc(C#CCN5CCSCC5)sc34)cc2Cl)c1	> 50 µM	12%	> 28 µM	5 µM	> 15 µM	> 10	5.9 µM	> 4.8	–	–	–
Fc1cccc(COc2ccc(Nc3ncnc4ccc(-c5cccc(N6CCOCC6)c5)cc34)cc2Cl)c1	–	–	> 35 µM	–	–	–	–	–	–	–	–
CCOC(=O)CN(C)CC#Cc1ccc2ncnc(Nc3ccc(OCc4cccc(F)c4)c(Cl)c3)c2c1	> 50 µM	23%	> 28 µM	8 µM	> 15 µM	> 6.3	> 15 µM	–	–	–	–

Reference: ChEMBL document CHEMBL4266004, “Series of Alkynyl-Substituted Thienopyrimidines as Inhibitors of Protozoan Parasite Proliferation” (ACS Med Chem Lett, 2018)
